How the values were obtained:
[1] = Tmax in monkey at 3 mg/kg, po by LC-MS/MS analysis; assay type: ADME, organism-based, Macaca mulatta; design: dose 3 mg/kg, route oral; settings: rhesus monkey, in vivo
Canis lupus familiaris [2] = assay: Cardiotoxicity in dog assessed as increase in mean arterial blood pressure at 10 to 30 mg/kg, po after 60 mins; settings: in vivo, 1 h
Rhesus monkey [3] = assay: Volume of distribution at steady state in monkey at 3 mg/kg, po by LC-MS/MS analysis; assay type: ADME, organism-based, Macaca mulatta; design: dose 3 mg/kg, route oral; settings: in vivo
Rattus norvegicus [4] = assay: Hepatic blood flow in Sprague-Dawley rat at 3 mg/kg, po by LC-MS/MS analysis; assay type: ADME, organism-based, Liver; design: dose 3 mg/kg, route oral; settings: in vivo
Canis familiaris [5] = assay: Hepatic blood flow in dog at 3 mg/kg, po by LC-MS/MS analysis; assay type: ADME, organism-based, Canis lupus familiaris, Liver; design: dose 3 mg/kg, route oral; settings: in vivo
[6] = Ratio of drug level in brain to plasma in Sprague-Dawley rat at 3 mg/kg, po and iv after 0.75 to 3 hrs by LC-MS/MS analysis; assay type: ADME, organism-based; design: dose 3 mg/kg, route oral; settings: read-out: BPR
In short: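 Brain (µg/mg) and plasma (µg/mL) levels were measured after oral dosing, with three rats per time point. The b/p ratio was the mean of the nine individual ratios.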

Canis lupus familiaris [7] = assay: Cardiotoxicity in dog assessed as increase in mean arterial blood pressure at 10 to 30 mg/kg, po; settings: in vivo
[8] = Cmax in mouse at 3 mg/kg, po by LC-MS/MS analysis; assay type: ADME, organism-based; design: dose 3 mg/kg, route oral; settings: in vivo
[9] = Half life in monkey at 3 mg/kg, po by LC-MS/MS analysis; assay type: ADME, organism-based, Macaca mulatta; design: dose 3 mg/kg, route oral; settings: rhesus monkey, in vivo
Histamine H3 receptor [10] = molecular target: Histamine H3 receptor (Rattus norvegicus, UniProt Q9QYN8); assay: Displacement of N-[3H]-methylhistamine from histamine H3 receptor in rat cortex membranes; assay type: cell membranes, Membrane
Rattus norvegicus [11] = assay: Inhibition of RAMH-induced dipsogenia in po dosed Sprague-Dawley rat administered 30 mins prior to RAMH challenge measured up to 20 mins; assay type: functional; settings: read-out: MED
In short: (§1)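 Rats given compound orally 0.5 h (or, for duration of action, at selected times up to 6 h) before RAMH 10 mg/kg SC; water consumed over 20 min measured. Screening doses 1 or 0.3 mg/kg PO, also 0.1 mg/kg; duration study at 0.6 mg/kg PO. MED = minimum dose fully inhibiting drinking; means ± SEM.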

[12] = molecular target: Voltage-gated inwardly rectifying potassium channel KCNH2 (Homo sapiens, UniProt Q12809); assay: Inhibition of human ERG by patch-clamp assay
Voltage-gated inwardly rectifying potassium channel KCNH2, sequence (Q12809 whole entry): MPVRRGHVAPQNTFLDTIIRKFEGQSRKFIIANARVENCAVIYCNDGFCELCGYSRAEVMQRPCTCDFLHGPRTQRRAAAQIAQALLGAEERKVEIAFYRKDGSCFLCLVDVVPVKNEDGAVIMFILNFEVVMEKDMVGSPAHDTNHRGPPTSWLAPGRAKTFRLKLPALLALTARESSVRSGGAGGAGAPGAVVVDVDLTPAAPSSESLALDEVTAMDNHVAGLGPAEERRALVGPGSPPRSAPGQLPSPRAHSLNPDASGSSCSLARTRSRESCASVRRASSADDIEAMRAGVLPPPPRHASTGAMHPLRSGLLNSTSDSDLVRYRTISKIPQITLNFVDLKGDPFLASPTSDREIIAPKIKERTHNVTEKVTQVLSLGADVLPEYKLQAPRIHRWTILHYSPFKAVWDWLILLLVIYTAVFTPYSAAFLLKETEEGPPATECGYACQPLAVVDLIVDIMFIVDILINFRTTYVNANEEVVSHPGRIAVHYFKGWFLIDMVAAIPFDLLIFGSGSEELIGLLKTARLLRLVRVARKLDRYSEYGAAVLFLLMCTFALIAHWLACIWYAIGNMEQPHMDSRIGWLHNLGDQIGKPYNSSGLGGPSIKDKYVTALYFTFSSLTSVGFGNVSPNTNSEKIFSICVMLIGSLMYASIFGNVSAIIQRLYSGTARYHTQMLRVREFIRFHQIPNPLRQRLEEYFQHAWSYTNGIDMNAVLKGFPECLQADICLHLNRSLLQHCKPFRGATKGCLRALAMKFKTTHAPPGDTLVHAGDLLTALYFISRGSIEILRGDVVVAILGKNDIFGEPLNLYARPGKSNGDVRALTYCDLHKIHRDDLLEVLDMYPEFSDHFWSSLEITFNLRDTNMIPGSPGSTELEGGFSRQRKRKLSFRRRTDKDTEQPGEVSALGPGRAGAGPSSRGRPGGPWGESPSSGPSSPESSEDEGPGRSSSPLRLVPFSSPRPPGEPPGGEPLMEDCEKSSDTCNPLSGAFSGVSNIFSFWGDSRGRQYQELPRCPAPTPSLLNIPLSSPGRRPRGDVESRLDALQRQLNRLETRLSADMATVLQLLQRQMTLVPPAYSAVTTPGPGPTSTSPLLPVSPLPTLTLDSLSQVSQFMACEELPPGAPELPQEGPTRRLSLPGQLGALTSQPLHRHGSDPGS

[13] = Cmax in Sprague-Dawley rat plasma at 3 mg/kg, po and iv by LC-MS/MS analysis; assay type: ADME, organism-based; design: dose 3 mg/kg, route oral
In short: (§2)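 Rat PK after IV and PO dosing; plasma Cmax, Tmax, IV half-life and Vss determined; oral bioavailability from AUCpo/AUCiv. Metabolite exposure determined after a 3 mg/kg PO parent dose.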

[14] = Cmax in Sprague-Dawley rat at 3 mg/kg, po by LC-MS/MS analysis; assay type: ADME, organism-based; design: dose 3 mg/kg, route oral; settings: in vivo; in short: as §2
Histamine H3 receptor [15] = molecular target: T1, Histamine H3 receptor (Homo sapiens, UniProt Q9Y5N1); assay: Inverse agonist activity at human cloned histamine H3 receptor by [35S]GTPgammaS binding assay; assay type: functional
T1 sequence (Q9Y5N1 whole entry): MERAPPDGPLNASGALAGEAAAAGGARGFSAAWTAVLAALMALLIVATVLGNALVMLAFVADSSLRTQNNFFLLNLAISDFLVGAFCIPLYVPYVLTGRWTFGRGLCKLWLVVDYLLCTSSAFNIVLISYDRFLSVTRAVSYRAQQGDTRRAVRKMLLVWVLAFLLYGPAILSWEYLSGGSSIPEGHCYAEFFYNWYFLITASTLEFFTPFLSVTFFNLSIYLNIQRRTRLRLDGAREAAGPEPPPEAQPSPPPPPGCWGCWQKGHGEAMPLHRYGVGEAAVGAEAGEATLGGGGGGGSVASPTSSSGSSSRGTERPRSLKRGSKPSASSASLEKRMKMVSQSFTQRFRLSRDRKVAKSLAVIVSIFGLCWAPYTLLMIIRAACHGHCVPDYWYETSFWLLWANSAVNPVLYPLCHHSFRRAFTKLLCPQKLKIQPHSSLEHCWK

Cytochrome P450 2C19 = Cytochrome P450 2C19 (Homo sapiens, UniProt P33261); assay: Inhibition of CYP2C19; assay type: ADME
Cytochrome P450 2C19, sequence (P33261 whole entry, canonical isoform): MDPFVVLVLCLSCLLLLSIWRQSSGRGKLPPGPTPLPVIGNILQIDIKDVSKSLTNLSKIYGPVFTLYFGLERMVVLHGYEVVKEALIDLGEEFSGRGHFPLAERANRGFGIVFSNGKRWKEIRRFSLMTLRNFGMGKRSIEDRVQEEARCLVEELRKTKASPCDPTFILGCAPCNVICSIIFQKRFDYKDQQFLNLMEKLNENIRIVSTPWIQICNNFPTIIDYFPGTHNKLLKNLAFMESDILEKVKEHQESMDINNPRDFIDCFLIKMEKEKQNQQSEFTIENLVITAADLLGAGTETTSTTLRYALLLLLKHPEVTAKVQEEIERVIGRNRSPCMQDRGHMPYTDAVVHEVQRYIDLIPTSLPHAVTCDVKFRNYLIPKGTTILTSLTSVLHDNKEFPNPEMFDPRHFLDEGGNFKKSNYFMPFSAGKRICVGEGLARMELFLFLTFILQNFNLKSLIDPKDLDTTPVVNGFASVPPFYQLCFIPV
In short: (§3)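 Inhibition tested against five major CYP isoforms; IC50 determined.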

Cytochrome P450 2D6 = Cytochrome P450 2D6 (Homo sapiens, UniProt P10635); assay: Inhibition of CYP2D6; assay type: ADME; in short: as §3
Cytochrome P450 2D6, sequence (P10635 whole entry): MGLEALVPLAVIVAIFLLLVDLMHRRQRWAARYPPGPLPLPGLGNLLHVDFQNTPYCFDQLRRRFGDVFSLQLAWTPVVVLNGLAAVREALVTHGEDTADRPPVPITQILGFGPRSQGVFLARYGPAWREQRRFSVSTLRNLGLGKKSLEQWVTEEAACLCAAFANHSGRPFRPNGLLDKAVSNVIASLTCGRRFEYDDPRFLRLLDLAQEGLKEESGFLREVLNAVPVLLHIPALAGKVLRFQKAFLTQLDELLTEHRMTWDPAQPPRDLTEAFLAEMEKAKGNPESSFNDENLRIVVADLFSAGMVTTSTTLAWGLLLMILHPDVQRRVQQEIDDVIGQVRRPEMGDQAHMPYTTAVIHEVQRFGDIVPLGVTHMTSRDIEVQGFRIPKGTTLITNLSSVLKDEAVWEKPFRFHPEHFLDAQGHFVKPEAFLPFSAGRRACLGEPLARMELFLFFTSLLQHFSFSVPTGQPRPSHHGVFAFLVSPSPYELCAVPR

[16] = Half life in dog at 3 mg/kg, po by LC-MS/MS analysis; assay type: ADME, organism-based, Canis lupus familiaris; design: dose 3 mg/kg, route oral; settings: in vivo
[17] = Clearance in monkey at 3 mg/kg, po by LC-MS/MS analysis; assay type: ADME, organism-based, Macaca mulatta; design: dose 3 mg/kg, route oral; settings: rhesus monkey, in vivo
Histamine H3 receptor [18] = molecular target: T1, Histamine H3 receptor; assay: Binding affinity to human cloned histamine H3 receptor
[19] = Cmax in dog at 3 mg/kg, po by LC-MS/MS analysis; assay type: ADME, organism-based, Canis lupus familiaris; design: dose 3 mg/kg, route oral; settings: in vivo
[20] = Half life in mouse at 3 mg/kg, po by LC-MS/MS analysis; assay type: ADME, organism-based; design: dose 3 mg/kg, route oral; settings: in vivo
[21] = Half life in Sprague-Dawley rat at 3 mg/kg, iv by LC-MS/MS analysis; assay type: ADME, organism-based; design: dose 3 mg/kg, route intravenous; settings: in vivo; in short: as §2
[22] = Half life in Sprague-Dawley rat at 3 mg/kg, po by LC-MS/MS analysis; assay type: ADME, organism-based; design: dose 3 mg/kg, route oral; settings: in vivo
[23] = Cmax in monkey at 3 mg/kg, po by LC-MS/MS analysis; assay type: ADME, organism-based, Macaca mulatta; design: dose 3 mg/kg, route oral; settings: rhesus monkey, in vivo
[24] = Tmax in dog at 3 mg/kg, po by LC-MS/MS analysis; assay type: ADME, organism-based, Canis lupus familiaris; design: dose 3 mg/kg, route oral; settings: in vivo
Rattus norvegicus [25] = assay: Volume of distribution at steady state in Sprague-Dawley rat at 3 mg/kg, po and iv by LC-MS/MS analysis; assay type: ADME, organism-based; design: dose 3 mg/kg, route oral; settings: in vivo
In short: (§4)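 Rats were given the compound both IV and PO in a routine PK study. Tmax came from the PO arm and Vss from the IV arm.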

Mus musculus [26] = assay: Hepatic blood flow in mouse at 3 mg/kg, po by LC-MS/MS analysis; assay type: ADME, organism-based, Liver; design: dose 3 mg/kg, route oral; settings: in vivo
Cytochrome P450 3A4 = Cytochrome P450 3A4 (Homo sapiens, UniProt P08684); assay: Inhibition of CYP3A4; assay type: ADME; in short: as §3
Cytochrome P450 3A4, sequence (P08684 whole entry): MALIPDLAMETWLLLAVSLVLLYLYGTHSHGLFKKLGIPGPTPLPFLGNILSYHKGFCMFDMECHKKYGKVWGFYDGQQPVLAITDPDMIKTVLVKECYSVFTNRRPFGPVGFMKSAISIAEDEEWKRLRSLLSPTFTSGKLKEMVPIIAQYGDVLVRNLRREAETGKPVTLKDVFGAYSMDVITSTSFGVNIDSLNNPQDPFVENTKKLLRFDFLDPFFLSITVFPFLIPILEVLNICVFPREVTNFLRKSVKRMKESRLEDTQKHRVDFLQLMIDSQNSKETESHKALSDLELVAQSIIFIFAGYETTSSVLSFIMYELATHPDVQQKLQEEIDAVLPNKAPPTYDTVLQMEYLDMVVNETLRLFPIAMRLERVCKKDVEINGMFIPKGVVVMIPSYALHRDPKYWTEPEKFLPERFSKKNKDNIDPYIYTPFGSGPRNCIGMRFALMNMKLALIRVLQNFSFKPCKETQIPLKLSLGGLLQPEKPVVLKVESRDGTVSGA

[27] = Plasma protein binding in rat; assay type: ADME, cell-free; settings: read-out: PPB (converted)
[28] = Clearance in mouse at 3 mg/kg, po by LC-MS/MS analysis; assay type: ADME, organism-based; design: dose 3 mg/kg, route oral; settings: in vivo
Rattus norvegicus [29] = assay: Inhibition of RAMH-induced dipsogenia in Sprague-Dawley rat at 0.6 mg/kg, po administered 6 hrs prior to RAMH challenge measured up to 20 mins; assay type: functional; in short: as §1
[30] = Oral bioavailability in dog at 3 mg/kg by LC-MS/MS analysis; assay type: ADME, organism-based, Canis lupus familiaris; settings: in vivo
Mus musculus [31] = assay: Volume of distribution at steady state in mouse at 3 mg/kg, po by LC-MS/MS analysis; assay type: ADME, organism-based; design: dose 3 mg/kg, route oral; settings: in vivo
Cytochrome P450 2C9 = Cytochrome P450 2C9 (Homo sapiens, UniProt P11712); assay: Inhibition of CYP2C9; assay type: ADME; in short: as §3
Cytochrome P450 2C9, sequence (P11712 whole entry): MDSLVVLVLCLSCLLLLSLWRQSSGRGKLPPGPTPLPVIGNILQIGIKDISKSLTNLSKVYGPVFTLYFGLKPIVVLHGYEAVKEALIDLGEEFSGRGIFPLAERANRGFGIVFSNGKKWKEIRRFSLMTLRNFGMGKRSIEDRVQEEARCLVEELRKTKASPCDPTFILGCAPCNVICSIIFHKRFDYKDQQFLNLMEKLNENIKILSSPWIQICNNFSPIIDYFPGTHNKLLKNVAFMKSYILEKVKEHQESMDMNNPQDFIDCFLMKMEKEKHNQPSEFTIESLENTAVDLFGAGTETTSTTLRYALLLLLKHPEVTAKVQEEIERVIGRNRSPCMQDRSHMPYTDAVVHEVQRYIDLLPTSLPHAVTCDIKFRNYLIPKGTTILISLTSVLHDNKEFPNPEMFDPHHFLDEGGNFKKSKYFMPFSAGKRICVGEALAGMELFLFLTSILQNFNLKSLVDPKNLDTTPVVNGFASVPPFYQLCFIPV

Canis familiaris [32] = assay: Volume of distribution at steady state in dog at 3 mg/kg, po by LC-MS/MS analysis; assay type: ADME, organism-based, Canis lupus familiaris; design: dose 3 mg/kg, route oral; settings: in vivo
[33] = Oral bioavailability in Sprague-Dawley rat at 3 mg/kg by LC-MS/MS analysis; assay type: ADME, organism-based; settings: in vivo; in short: as §2
[34] = Oral bioavailability in mouse at 3 mg/kg by LC-MS/MS analysis; assay type: ADME, organism-based; settings: in vivo
Rhesus monkey [35] = assay: Hepatic blood flow in monkey at 3 mg/kg, po by LC-MS/MS analysis; assay type: ADME, organism-based, Macaca mulatta, Liver; design: dose 3 mg/kg, route oral; settings: in vivo
Rattus norvegicus [36] = assay: Volume of distribution at steady state in Sprague-Dawley rat at 3 mg/kg, po by LC-MS/MS analysis; assay type: ADME, organism-based; design: dose 3 mg/kg, route oral; settings: in vivo
Cytochrome P450 1A2 = molecular target: T2, Cytochrome P450 1A2 (Homo sapiens, UniProt P05177); assay: Inhibition of CYP1A2; assay type: ADME; in short: as §3
T2 sequence (P05177 whole entry): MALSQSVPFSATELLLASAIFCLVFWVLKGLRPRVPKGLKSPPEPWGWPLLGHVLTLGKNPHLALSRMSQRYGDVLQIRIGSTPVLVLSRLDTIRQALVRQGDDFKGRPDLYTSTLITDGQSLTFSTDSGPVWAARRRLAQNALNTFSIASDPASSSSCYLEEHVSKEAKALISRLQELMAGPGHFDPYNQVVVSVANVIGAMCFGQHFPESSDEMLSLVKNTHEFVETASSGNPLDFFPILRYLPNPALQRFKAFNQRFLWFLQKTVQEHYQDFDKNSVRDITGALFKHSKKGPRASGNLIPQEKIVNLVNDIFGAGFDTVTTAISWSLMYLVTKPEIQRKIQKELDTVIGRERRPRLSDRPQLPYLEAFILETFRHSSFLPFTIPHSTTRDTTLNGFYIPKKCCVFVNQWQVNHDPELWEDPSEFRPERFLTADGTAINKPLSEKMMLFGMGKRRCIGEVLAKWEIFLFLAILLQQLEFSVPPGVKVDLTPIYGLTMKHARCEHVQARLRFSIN

[37] = Drug uptake in Sprague-Dawley rat brain at 0.3 mg/kg, po after 1 hr; assay type: ADME, organism-based; design: dose 0.3 mg/kg, route oral
In short: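 Whole-brain concentration measured 1 h after a 0.3 mg/kg oral dose in rat, the time coinciding with the drinking measurement; expressed […].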

[38] = Tmax in mouse at 3 mg/kg, po by LC-MS/MS analysis; assay type: ADME, organism-based; design: dose 3 mg/kg, route oral; settings: in vivo
Salmonella typhimurium = assay: Mutagenic activity in Salmonella Typhimurium by micro-Ames assay; assay type: toxicity, organism-based; settings: salmonella enterica subsp. enterica serovar typhimurium
hERG (KCNH2) = hERG (KCNH2) (Homo sapiens, UniProt Q12809); assay: Inhibition of human ERG at 3 uM by patch-clamp assay
hERG (KCNH2), sequence (Q12809 whole entry): as the sequence (Q12809 whole entry) above

[39] = Tmax in Sprague-Dawley rat at 3 mg/kg, po and iv by LC-MS/MS analysis; assay type: ADME, organism-based; design: dose 3 mg/kg, route oral; settings: in vivo; in short: as §4
[40] = Oral bioavailability in monkey at 3 mg/kg by LC-MS/MS analysis; assay type: ADME, organism-based, Macaca mulatta; settings: rhesus monkey, in vivo
[41] = Plasma protein binding in human; assay type: ADME, cell-free; settings: read-out: PPB (converted)
[42] = Clearance in dog at 3 mg/kg, po by LC-MS/MS analysis; assay type: ADME, organism-based, Canis lupus familiaris; design: dose 3 mg/kg, route oral; settings: in vivo
[43] = Clearance in Sprague-Dawley rat at 3 mg/kg, po by LC-MS/MS analysis; assay type: ADME, organism-based; design: dose 3 mg/kg, route oral; settings: in vivo

Tmax [1]: 2.3 h | Vdss (Rhesus monkey [3]): 2.16 L/kg | QH (Rattus norvegicus [4]): 106% | QH (Canis familiaris [5]): 43% | Kp [6]: 3.3 | Cmax [8]: 80 ng/mL | half-life [9]: 6.9 h | Ki (Histamine H3 receptor [10]): 0.0007 µM | Cmax [13]: 104 ng/mL | Cmax [14]: 100 ng/mL | IC50 (Histamine H3 receptor [15]): 0.0007 µM | IC50 (Cytochrome P450 2C19): > 40 µM | IC50 (Cytochrome P450 2D6): > 40 µM | half-life [16]: 5 h | CL/F [17]: 6.17 mL/min/kg | Ki (Histamine H3 receptor [18]): 0.0042 µM | Cmax [19]: 600 ng/mL | half-life [20]: 1.5 h | half-life [21]: 1.9 h | half-life [22]: 1.9 h | Cmax [23]: 550 ng/mL | Tmax [24]: 0.8 h | Vdss (Rattus norvegicus [25]): 7.5 L/kg | QH (Mus musculus [26]): 78% | IC50 (Cytochrome P450 3A4): > 40 µM | fraction unbound [27]: 0.26 | CL/F [28]: 72.7 mL/min/kg | bioavailability [30]: 100% | Vdss (Mus musculus [31]): 2.54 L/kg | IC50 (Cytochrome P450 2C9): > 40 µM | Vdss (Canis familiaris [32]): 2.89 L/kg | bioavailability [33]: 27.3% | bioavailability [34]: 35.4% | QH (Rhesus monkey [35]): 14% | Vdss (Rattus norvegicus [36]): 7.54 L/kg | IC50 (Cytochrome P450 1A2): > 40 µM | concentration at 1 h [37]: 17 ng/g | Tmax [38]: 1 h | Tmax [39]: 0.5 h | bioavailability [40]: 67.5% | fraction unbound [41]: 0.26 | CL/F [42]: 13.7 mL/min/kg | CL/F [43]: 74.3 mL/min/kg
Structure (SMILES): COCCCS(=O)(=O)c1ccc(-c2ccc(CCN3CCC[C@H]3C)cc2)cc1
Activity (Canis lupus familiaris [2]): Non-toxic | Activity (Canis lupus familiaris [7]): Toxic | minimal effective dose (Rattus norvegicus [11]): 0.3 mg/kg | IC50 [12]: 11 µM | inhibition in vivo at 0.6 mg/kg (Rattus norvegicus [29]): < 20% | Activity (Salmonella typhimurium): Non-toxic | inhibition at 3 µM (hERG (KCNH2)): 14%

From ChEMBL document CHEMBL1932985, “Identification of biaryl sulfone derivatives as antagonists of the histamine H₃ receptor: discovery of (R)-1-(2-(4'-(3-methoxypropylsulfonyl)biphenyl-4-yl)ethyl)-2-methylpyrrolidine (APD916)” (Bioorg Med Chem Lett, 2012)
